Each structure is given as a SMILES string.

A short description of series [1]: Partition coefficient (logP). Format: physicochemical. The note with it: octanol/water. The gist of the method:
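Shake partitioning between octanol and distilled water gave log P. For carboxylate substituents, log P was taken in 0.1 N NaOH, with Na+ as counterion.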

Series [2] concerns L1210. Description: Tested for 3 log kill of leukemia cells. The format is functional, Mus musculus. The gist of the method: (§1)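 L-1210 leukemia cells (10^4) were inoculated intracerebrally into BDF2 mice, and drug was given intraperitoneally. The end point was the dose giving 3 log kill, expressed as log 1/C. The value comes from one or more individual experiments.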
Series [3] relates to L1210. The series can be described thus: Toxicity against L-1210 leukemia cells in mice after intraperitoneal administration, activity is expressed as LD10. Further details: LD10: unit not given here. The note with it: mouse, in vivo, ip.
Series [4] deals with Mus musculus. Description: Tested for toxicity against L-1210 leukemia cells in mice after ip administration, activity is expressed as LD10. The format is organism-based. The note with it: in vivo.
Series [5] is filed under the species Mus musculus. Description: Tested for 3 log kill of leukemia cells (i.e., a reduction of 1000-fold in tumor cells). The format is functional. In short, it runs like this:
as §1

For `CC(C)(C)C1CCC(NC(=O)N(CCCl)N=O)CC1` (stereo not given), the logP (in general, the decadic logarithm of the partition coefficient of the neutral form, usually between octanol and water) in series [1] (read-out: logP) came to 4.66. Besides, the “log(1/C)” value in series [2] came to 0.684. The compound further registered a log(1/LD10) in series [3] of -0.212.
The like results for `CC(=O)OCC1CCC(NC(=O)N(CCCl)N=O)CC1` (stereo not given) were, in that order, 2.35, 1.66 and 1.02.
The like results for `O=NN(CCCl)C(=O)NC1CCC(CC2CCC(NC(=O)N(CCCl)N=O)CC2)CC1` (stereo not given) were, in that order, 6.07, 1.36 and 0.283.
`C[C@H]1CCC[C@H](NC(=O)N(CCCl)N=O)C1` registered a logP in series [1] of 3.3. Further, the “log(1/C)” value in series [2] was 1.09. This compound came in with an LD10 in series [3] of 0.352.
Turning to `O=COCC1CCC(NC(=O)N(CCCl)N=O)CC1` (stereo not given), the logP in series [1] (read-out: logP) was found to be 1.85. The “log(1/C)” value in series [2] was found to be 1.62. This compound displayed a log(1/LD10) in series [3] of 1.12.
In the case of `Cc1cc(C)c(NC(=O)N(CCCl)N=O)c(C)c1`, in series [1] (read-out: logP), the logP turned out to be 3.11. The “log(1/C)” value in series [2] turned out to be 1.58. Also, the log(1/LD10) in series [3] is 0.675.
The like results for `O=NN(CCF)C(=O)NC1CCCCC1` were, in that order, 2.25, 1.34 and 0.806.
Consider `O=NN(CCCl)C(=O)NC1CCC(CCl)CC1` (stereo not given), for which the logP in series [1] (read-out: logP) stood at 3.01. Further, the “log(1/C)” value in series [2] is listed as 1.27. The compound also displayed a log(1/LD10) in series [3] of 0.658.
The like results for `O=NN(CCCl)C(=O)N[C@@H]1CCC[C@H](O)C1` were, in that order, 1.11, 1.28 and 0.698.
As for `O=NN(CCCl)C(=O)NC(C(=O)O)C1CCCCC1` (stereo not given), the logP in series [1] (read-out: logP) worked out at 2.89. The “log(1/C)” value in series [2] came out at 1.23. The compound further registered a log(1/LD10) in series [3] of 0.602.
As for `CN(C(=O)N(CC/C=N/C(=O)N(CCCl)N=O)N=O)C1CCCCC1`, in series [1] (read-out: logP), the logP stood at 3.19. Moreover, the “log(1/C)” value in series [2] came out at 0.353. In addition, the log(1/LD10) in series [3] is -0.207.
The like results for `O=NN(CCCl)C(=O)NC1CCS(=O)(=O)CC1` were, in that order, 0.19, 1.93 and 1.22.
The like results for `CC12CC3(C)CC(C)(C1)CC(NC(=O)N(CCCl)N=O)(C2)C3` were, in that order, 5.75, 0.783 and -0.384.
Consider `CC1CC(NC(=O)N(CCCl)N=O)CC(C)(C)C1` (stereo not given), for which the logP in series [1] (read-out: logP) was determined as 4.06. Further, the “log(1/C)” value in series [2] was 0.294. The compound also gave a log(1/LD10) in series [3] of -0.434.
`CC(C)(Cc1ccccc1)NC(=O)N(CCCl)N=O`: the logP in series [1] (read-out: logP) came out at 3.42. Further, in series [2], the “log(1/C)” value was 0.737. This compound registered a log(1/LD10) in series [3] of -0.422.
The like results for `CC1(C)CCC(NC(=O)N(CCF)N=O)CC1` were, in that order, 3.13, 1.09 and 0.674.
As to `CCCCCC(C)NC(=O)N(CCCl)N=O` (stereo not given), the logP in series [1] (read-out: logP) amounted to 3.55. Also, in series [2], the “log(1/C)” value is 0.853. In series [3], the log(1/LD10) came to 0.642.
For `O=NN(CCCl)C(=O)NC1CCCC(C(=O)O)C1` (stereo not given) the same measures were 1.86, 1.47 and 0.912.
The like results for `C[C@H]1CCC[C@@H](NC(=O)N(CCCl)N=O)C1` were, in that order, 3.37, 1.09 and 0.315.
The like results for `O=NN(CCCl)C(=O)NC1CCSc2ccccc21` (stereo not given) were, in that order, 2.91, 1.4 and 0.585.
The compound `O=NN(CCCl)C(=O)N[C@H]1CC[C@H](O)CC1` came in with a logP in series [1] of 1.1. In addition, the log(1/LD10) in series [4] turned out to be 0.774.
For `CCC1CCC(NC(=O)N(CCCl)N=O)CC1` (stereo not given), the logP in series [1] (read-out: logP) is 3.84. Also, in series [2], the “log(1/C)” value is recorded as 1.27. The compound further registered a log(1/LD10) in series [3] of 0.445.
The like results for `O=NN(CCF)C(=O)NC1C2CC3CC(C2)CC1C3` (stereo not given) were, in that order, 3.04, 0.797 and 0.592.
The like results for `O=NN(CCCl)C(=O)NC(Cc1ccccc1)C(=O)O` (stereo not given) were, in that order, 2.59, 1.1 and 0.563.
The like results for `O=NN(CCCl)C(=O)NC1(C(=O)O)CCCC1` were, in that order, 1.82, 0.605 and 0.308.
Regarding `O=NN(CCF)C(=O)N[C@H]1CC[C@@H](C(=O)O)CC1`, the logP in series [1] was 1.1. For the same compound, the “log(1/C)” value in series [5] is recorded as 1.06.
Consider `O=NN(CCCl)C(=O)N[C@H]1CC[C@@H](CC(=O)O)CC1`, for which, in series [1] (read-out: logP), the logP turned out to be 2.22. Further, the “log(1/C)” value in series [2] was found to be 1.35. This compound registered a log(1/LD10) in series [3] of 0.701.
The like results for `O=NN(CCF)C(=O)NC1CSCSC1` were, in that order, 1.54, 1.78 and 0.802.
Turning to `O=NN(CCCl)C(=O)NC1CCCC(NC(=O)N(CCCl)N=O)C1` (stereo not given), in series [1] (read-out: logP), the logP was found to be 2.74. Also, the “log(1/C)” value in series [2] was determined as 1.41. Further, the log(1/LD10) in series [3] worked out at 0.146.
For `O=NN(CCCl)C(=O)NC(CCC(=O)O)C(=O)O` (stereo not given) the same measures were 0.6, 0.87 and 0.037.
The like results for `O=NN(CCCl)C(=O)NC1CCS(=O)(=O)C1` (stereo not given) were, in that order, 0.57, 1.82 and 1.13.
Consider `O=NN(CCCl)C(=O)NC1CCCC1`, for which the logP in series [1] (read-out: logP) was found to be 2.19. The “log(1/C)” value in series [2] turned out to be 0.74. Also, in series [3], the log(1/LD10) is 0.215.
For `O=NN(CCCl)C(=O)NC1CCC(Cl)CC1` (stereo not given) the same measures were 2.66, 1.25 and 0.738.
The like results for `O=NN(CCF)C(=O)NC1CS(=O)(=O)CS(=O)(=O)C1` were, in that order, -1.48, 1.69 and 0.626.
For `CC(NC(=O)N(CCCl)N=O)C(=O)O` (stereo not given), in series [1] (read-out: logP), the logP turned out to be 0.5. The “log(1/C)” value in series [2] is 0.918. The compound further registered a log(1/LD10) in series [3] of 0.511.
The like results for `CC(C)C1CCC(NC(=O)N(CCF)N=O)CC1` (stereo not given) were, in that order, 3.67, 1.05 and 0.388.
For `CC(C)(NC(=O)N(CCCl)N=O)C(=O)O` the same measures were 0.91, 0.591 and -0.049.
For `CC(=O)O[C@H]1CCCC[C@@H]1NC(=O)N(CCCl)N=O` the same measures were 2.56, 1.65 and 0.91.
Consider `CC1CCC(NC(=O)N(CCF)N=O)CC1` (stereo not given), for which the logP in series [1] (read-out: logP) stood at 2.72. The “log(1/C)” value in series [2] was 1.16. The compound further had a log(1/LD10) in series [3] of 0.72.
In the case of `CO[C@H]1CC[C@@H](NC(=O)N(CCCl)N=O)CC1`, the logP in series [1] (read-out: logP) was 2.09. In addition, the “log(1/C)” value in series [2] came out at 1.38. The log(1/LD10) in series [3] was 0.819.
Regarding `O=NN(CCCl)C(=O)N[C@H]1CC[C@H](C(=O)O)CC1`, the logP in series [1] (read-out: logP) is 1.53. The “log(1/C)” value in series [2] was 1.47. This compound also showed a log(1/LD10) in series [3] of 1.01.
For `O=NN(CCCl)C(=O)NC1CCCCCCCCCCC1` the same measures were 5.8, 0.599 and -0.573.
For `O=NN(CCCl)C(=O)NC1C2CC3CC(C2)CC1C3` (stereo not given) the same measures were 3.62, 0.854 and 0.512.
The like results for `COCC1OC(O)C(NC(=O)N(CCCl)N=O)C(OC)C1OC` (stereo not given) were, in that order, 0.8, 1.48 and 0.682.

Source of the values: ChEMBL document CHEMBL1121539, “Antitumor structure-activity relations. Nitrosoureas vs. L-1210 leukemia” (J Med Chem, 1980).
